Experimental data from different studies.
Lines come from different studies, so protocols differ.
Effect on: enzyme activity
ABL1 Q252H: Tyrosine-protein kinase ABL1 (ABL1, Homo sapiens, UniProt P00519, Q252H)
ABL1: Tyrosine-protein kinase ABL1 (ABL1, Homo sapiens, UniProt P00519)

| SMILES | target | mode | method | tested at | remaining activity [%] |
| --- | --- | --- | --- | --- | --- |
| Cc1cnc(NC2CCOCC2)nc1-n1cnc(C(=O)NC(CN)c2cc(F)cc(Cl)c2)c1 (stereo not drawn) | ABL1 Q252H | inhibitor | radiometric | 1 µM | 91 |
| COc1cc(Nc2cnc(C#N)c(O[C@H](C)CN(C)C)n2)ncc1-c1cnn(C)c1 | ABL1 | inhibitor | radiometric | 10 µM | 58 |
| CC(C)(O)[C@H]1CC[C@H](Nc2ccc3ncc(-c4cccc(C(F)(F)F)c4)n3n2)CC1 | ABL1 | inhibitor |  | 1 µM | 69.8 |
| CCCOc1ccc(OC)c(F)c1C(=O)c1ccc(C(=O)N[C@@H]2CNC[C@H]2NC(=O)c2ccc3[nH]ncc3c2)cc1 | ABL1 | inhibitor |  | 10 µM | 80 |
| Cc1[nH]c(/C=C2\C(=O)Nc3ccc(F)cc32)c(C)c1C(=O)N[C@H]1CCN(C(=O)N(C)C)C1 | ABL1 | inhibitor |  | 0.1 µM | 104 |
| CC(C)(C)c1nc2c(s1)c1nc(N)ncc1c1ccc(NS(=O)(=O)c3c(F)cccc3F)c(F)c12 | ABL1 | inhibitor | radiometric | 1 µM | 93 |
| COc1cc(Cl)c(C(=O)N[C@@H](CN[C@H]2CC[C@@H](N)CC2)Cc2ccc(C#N)cc2)cc1-c1ccc(CN[C@H](C)c2ccc(C)cc2)o1 | ABL1 | inhibitor |  | 1 µM | 96 |
| Cc1sc(C(=O)NC2COC2)cc1-n1cc(NC(=O)Nc2c(F)cccc2Cl)cn1 | ABL1 | inhibitor |  | 10 µM | 102 |
| Cc1ccc(NC(=O)c2ccc(C)c(C(F)(F)F)c2)cc1C#Cc1nn(C2CCC(O)CC2)c2ncnc(N)c12 (stereo not drawn) | ABL1 Q252H |  |  | 10 µM | 2 |
